Test results: ChEMBL document CHEMBL1275566, “MexCD-OprJ multidrug efflux system of Pseudomonas aeruginosa: involvement in chlorhexidine resistance and induction by membrane-damaging agents dependent upon the AlgU stress response sigma factor” (2008)
Converted amounts (≈) assume the structure as drawn. The source made the active and inactive calls. The rule behind the calls is not given here.

What was measured:
Pseudomonas aeruginosa [1] = experiment: Induction of mexCD-oprJ expression in Pseudomonas aeruginosa PAO1 K767 at 3 ug/ml after 2.5 hrs by semiquantitative RT-PCR; format: functional, organism-based
Pseudomonas aeruginosa [2] = experiment: Induction of mexCD-oprJ expression in Pseudomonas aeruginosa PAO1 K767 at 2.5 ug/ml after 2.5 hrs by semiquantitative RT-PCR; format: functional, organism-based
Pseudomonas aeruginosa [3] = experiment: Induction of mexCD-oprJ expression in mexB and mexXY deficient and AlgU-positive Pseudomonas aeruginosa K1542 at 2.5 ug/ml by semiquantitative RT-PCR; format: functional, organism-based
Pseudomonas aeruginosa [4] = experiment: Induction of mexCD-oprJ expression in mexB and mexXY deficient and AlgU-negative Pseudomonas aeruginosa K2897 at 0.33 ug/ml by semiquantitative RT-PCR; format: functional, organism-based
Pseudomonas aeruginosa [5] = experiment: Induction of mexCD-oprJ expression in AlgU and NfxB-positive Pseudomonas aeruginosa K767; format: functional, organism-based
Pseudomonas aeruginosa [6] = experiment: Induction of mexCD-oprJ expression in AlgU-positive and NfxB-negative Pseudomonas aeruginosa K1536; format: functional, organism-based
Pseudomonas aeruginosa [7] = experiment: Induction of mexCD-oprJ expression in Pseudomonas aeruginosa K2895 harboring plasmid pMMB206; format: functional, organism-based
Pseudomonas aeruginosa [8] = experiment: Induction of mexCD-oprJ expression in Pseudomonas aeruginosa K2895 harboring plasmid pMMB206 carrying AlgU gene; format: functional, organism-based
Pseudomonas aeruginosa [9] = experiment: Antimicrobial activity against CDJ and AlgU-positive Pseudomonas aeruginosa K1542; format: functional
Pseudomonas aeruginosa [10] = experiment: Antimicrobial activity against CDJ-negative and AlgU-positive Pseudomonas aeruginosa K2896; format: functional
Pseudomonas aeruginosa [11] = experiment: Antimicrobial activity against CDJ-positive and AlgU-negative Pseudomonas aeruginosa K2897; format: functional
Outline: (§1)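 Broth susceptibility testing of P. aeruginosa strains in LB at 37°C. Strains are defined by mexCD-oprJ status (CDJ+ means present and CHX-inducible but not expressed untreated; CDJ− means deleted) and by algU status.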

Pseudomonas aeruginosa [12] = experiment: Antimicrobial activity against CDJ and AlgU-negative Pseudomonas aeruginosa K2898; format: functional; outline: as §1
Pseudomonas aeruginosa [13] = experiment: Antimicrobial activity against CDJ and AlgU-positive Pseudomonas aeruginosa K767; format: functional
Pseudomonas aeruginosa [14] = experiment: Antimicrobial activity against CDJ-negative and AlgU-positive Pseudomonas aeruginosa K1521; format: functional; outline: as §1
Pseudomonas aeruginosa [15] = experiment: Antimicrobial activity against CDJ-positive and AlgU-negative Pseudomonas aeruginosa K2443; format: functional
Pseudomonas aeruginosa [16] = experiment: Antimicrobial activity against CDJ-positive and AlgU-negative Pseudomonas aeruginosa K2443 harboring plasmid pMMB206; format: functional
Pseudomonas aeruginosa [17] = experiment: Antimicrobial activity against CDJ-positive and AlgU-negative Pseudomonas aeruginosa K2443 harboring plasmid pMMB206 carrying AlgU gene; format: functional
Pseudomonas aeruginosa [18] = experiment: Antimicrobial activity against NfxB-negative and AlgU-positive Pseudomonas aeruginosa K1536; format: functional
Pseudomonas aeruginosa [19] = experiment: Antimicrobial activity against NfxB- and AlgU-negative Pseudomonas aeruginosa K2895; format: functional
Pseudomonas aeruginosa [20] = experiment: Antimicrobial activity against NfxB- and AlgU-negative Pseudomonas aeruginosa K2895 harboring plasmid pMMB206; format: functional
Pseudomonas aeruginosa [21] = experiment: Antimicrobial activity against NfxB-and AglU-negative Pseudomonas aeruginosa K2895 harboring plasmid pMMB206 carrying AlgU gene; format: functional
Pseudomonas aeruginosa [22] = experiment: Antimicrobial activity against CDJ -positive Pseudomonas aeruginosa K2889; format: functional; outline: as §1
Pseudomonas aeruginosa [23] = experiment: Antimicrobial activity against CDJ -negative Pseudomonas aeruginosa K2891; format: functional
Pseudomonas aeruginosa [24] = experiment: Induction of PmexCD-oprJ-lacZ expression in Pseudomonas aeruginosa K2899 at 1.25 ug/ml by beta-galactosidase reporter assay; format: functional, organism-based
Pseudomonas aeruginosa [25] = experiment: Induction of PmexCD-oprJ-lacZ expression in AlgU-negative Pseudomonas aeruginosa K2901 at 0.16 ug/ml by beta-galactosidase reporter assay; format: functional, organism-based
Pseudomonas aeruginosa [26] = experiment: Induction of PmexCD-oprJ-lacZ expression in Pseudomonas aeruginosa K2899 at 0.125 ug/ml by beta-galactosidase reporter assay; format: functional, organism-based
Pseudomonas aeruginosa [27] = experiment: Induction of PmexCD-oprJ-lacZ expression in AlgU-negative Pseudomonas aeruginosa K2901 at 0.125 ug/ml by beta-galactosidase reporter assay; format: functional, organism-based
Pseudomonas aeruginosa [28] = experiment: Induction of PmexCD-oprJ-lacZ expression in Pseudomonas aeruginosa K2899 at 3.1 ug/ml by beta-galactosidase reporter assay; format: functional, organism-based
Pseudomonas aeruginosa [29] = experiment: Induction of PmexCD-oprJ-lacZ expression in AlgU-negative Pseudomonas aeruginosa K2901 at 3.1 ug/ml by beta-galactosidase reporter assay; format: functional, organism-based
Pseudomonas aeruginosa [30] = experiment: Induction of PmexCD-oprJ-lacZ expression in Pseudomonas aeruginosa K2899 at 15 ug/ml by beta-galactosidase reporter assay; format: functional, organism-based
Pseudomonas aeruginosa [31] = experiment: Induction of PmexCD-oprJ-lacZ expression in AlgU-negative Pseudomonas aeruginosa K2901 at 15 ug/ml by beta-galactosidase reporter assay; format: functional, organism-based
Pseudomonas aeruginosa [32] = experiment: Induction of PmexCD-oprJ-lacZ expression in Pseudomonas aeruginosa K2899 at 11.6 ug/ml by beta-galactosidase reporter assay; format: functional, organism-based
Pseudomonas aeruginosa [33] = experiment: Induction of PmexCD-oprJ-lacZ expression in AlgU-negative Pseudomonas aeruginosa K2901 at 11.6 ug/ml by beta-galactosidase reporter assay; format: functional, organism-based
Pseudomonas aeruginosa [34] = experiment: Induction of PmexCD-oprJ-lacZ expression in Pseudomonas aeruginosa K2899 at 8 ug/ml by beta-galactosidase reporter assay; format: functional, organism-based
Pseudomonas aeruginosa [35] = experiment: Induction of PmexCD-oprJ-lacZ expression in AlgU-negative Pseudomonas aeruginosa K2901 at 8 ug/ml by beta-galactosidase reporter assay; format: functional, organism-based
Pseudomonas aeruginosa [36] = experiment: Induction of PmexCD-oprJ-lacZ expression in Pseudomonas aeruginosa K2899 at 16 ug/ml by beta-galactosidase reporter assay; format: functional, organism-based
Pseudomonas aeruginosa [37] = experiment: Induction of PmexCD-oprJ-lacZ expression in AlgU-negative Pseudomonas aeruginosa K2901 at 16 ug/ml by beta-galactosidase reporter assay; format: functional, organism-based
Pseudomonas aeruginosa [38] = experiment: Induction of mexCD-oprJ expression in AlgU-negative and NfxB-negative Pseudomonas aeruginosa K2895
Pseudomonas aeruginosa [39] = experiment: Induction of mexCD-oprJ expression in Pseudomonas aeruginosa PAO1 K767 at 100 ug/ml after 2.5 hrs by semiquantitative RT-PCR; format: functional, organism-based

Question: With CCCCC(CC)CNC(=N)NC(=N)NCCCCCCNC(=N)NC(=N)NCC(CC)CCCC (centres undefined) as the compound, how does the Activity (Pseudomonas aeruginosa [1]) read?
Answer: Its Activity is “Active”.

Question: With N=C(NCCCCCCNC(=N)NC(=N)Nc1ccc(Cl)cc1)NC(=N)Nc1ccc(Cl)cc1 [CHLORHEXIDINE] as the compound, how does the Activity (Pseudomonas aeruginosa [2]) read?
Answer: The Activity was “Active”.

Question: What about the Activity (Pseudomonas aeruginosa [3]) of the same compound?
Answer: The Activity was “Active”.

Question: What about the Activity (Pseudomonas aeruginosa [4]) of the same compound?
Answer: Its Activity is “Active”.

Question: And the Activity (Pseudomonas aeruginosa [5])?
Answer: Its Activity is “Active”.

Question: And the Activity (Pseudomonas aeruginosa [6])?
Answer: The Activity was “Active”.

Question: And the Activity (Pseudomonas aeruginosa [7])?
Answer: The Activity was “Active”.

Question: What about the Activity (Pseudomonas aeruginosa [8]) of the same compound?
Answer: Its Activity is “Active”.

Question: What about the MIC (Pseudomonas aeruginosa [9]) of the same compound?
Answer: The MIC was 10 µg/mL (≈ 19.8 µM).

Question: What about the MIC (Pseudomonas aeruginosa [10]) of the same compound?
Answer: Its MIC is 2.5 µg/mL (≈ 4.95 µM).

Question: What about the MIC (Pseudomonas aeruginosa [11]) of the same compound?
Answer: The MIC was 1.25 µg/mL (≈ 2.47 µM).

Question: And the MIC (Pseudomonas aeruginosa [12])?
Answer: Its MIC is 0.625 µg/mL (≈ 1.24 µM).

Question: And the MIC (Pseudomonas aeruginosa [13])?
Answer: Its MIC is 10 µg/mL (≈ 19.8 µM).

Question: And the MIC (Pseudomonas aeruginosa [14])?
Answer: Its MIC is 5 µg/mL (≈ 9.89 µM).

Question: And the MIC (Pseudomonas aeruginosa [15])?
Answer: Its MIC is 2.5 µg/mL (≈ 4.95 µM).

Question: And the MIC (Pseudomonas aeruginosa [16])?
Answer: The MIC was 2.5 µg/mL (≈ 4.95 µM).

Question: What about the MIC (Pseudomonas aeruginosa [17]) of the same compound?
Answer: Its MIC is 10 µg/mL (≈ 19.8 µM).

Question: And the MIC (Pseudomonas aeruginosa [18])?
Answer: The MIC was 20 µg/mL (≈ 39.6 µM).

Question: What about the MIC (Pseudomonas aeruginosa [19]) of the same compound?
Answer: Its MIC is 2.5 µg/mL (≈ 4.95 µM).

Question: What about the MIC (Pseudomonas aeruginosa [20]) of the same compound?
Answer: Its MIC is 2.5 µg/mL (≈ 4.95 µM).

Question: And the MIC (Pseudomonas aeruginosa [21])?
Answer: Its MIC is 20 µg/mL (≈ 39.6 µM).

Question: What about the MIC (Pseudomonas aeruginosa [22]) of the same compound?
Answer: The MIC was over 50 µg/mL.

Question: And the MIC (Pseudomonas aeruginosa [23])?
Answer: Its MIC is 10 µg/mL (≈ 19.8 µM).

Question: And the Activity (Pseudomonas aeruginosa [24])?
Answer: The Activity was “Active”.

Question: And the Activity (Pseudomonas aeruginosa [25])?
Answer: The Activity was “Active”.

Question: What about the Activity (Pseudomonas aeruginosa [26]) of the same compound?
Answer: The Activity was “Active”.

Question: What about the Activity (Pseudomonas aeruginosa [27]) of the same compound?
Answer: Its Activity is “Active”.

Question: And the Activity (Pseudomonas aeruginosa [28])?
Answer: Its Activity is “Active”.

Question: What about the Activity (Pseudomonas aeruginosa [29]) of the same compound?
Answer: Its Activity is “Active”.

Question: What about the Activity (Pseudomonas aeruginosa [30]) of the same compound?
Answer: The Activity was “Active”.

Question: What about the Activity (Pseudomonas aeruginosa [31]) of the same compound?
Answer: Its Activity is “Active”.

Question: What about the Activity (Pseudomonas aeruginosa [32]) of the same compound?
Answer: Its Activity is “Active”.

Question: What about the Activity (Pseudomonas aeruginosa [33]) of the same compound?
Answer: Its Activity is “Active”.

Question: And the Activity (Pseudomonas aeruginosa [34])?
Answer: The Activity was “Active”.

Question: What about the Activity (Pseudomonas aeruginosa [35]) of the same compound?
Answer: The Activity was “Active”.

Question: What about the Activity (Pseudomonas aeruginosa [36]) of the same compound?
Answer: Its Activity is “Active”.

Question: What about the Activity (Pseudomonas aeruginosa [37]) of the same compound?
Answer: Its Activity is “Active”.

Question: What about the Activity (Pseudomonas aeruginosa [38]) of the same compound?
Answer: The Activity was “Active”.

Question: With CETRIMIDE as the compound, how does the Activity (Pseudomonas aeruginosa [39]) read?
Answer: Its Activity is “Active”.
